Activity calls are given as the source filed them.
Experiments:
Mus musculus [1] = assay: Antinociceptive activity in Swiss mouse assessed as inhibition of formaldehyde-induced nociceptive response in right hind paw at 50 to 150 mg/kg, po administered 5 mins followed by formaldehyde challenge measured for 15 to 30 mins; format: functional, organism-based
In short: (§1)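 Female Swiss mice received compound p.o. (50, 100 or 150 mg/kg in 0.5% CMC) 5 min before s.c. injection of 0.92% formaldehyde (20 µL) into the right hindpaw. Licking time was recorded at 0–5 min and 15–30 min; n = 9. ANOVA with Newman–Keuls.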

Mus musculus [2] = assay: Antinociceptive activity in Swiss mouse assessed as inhibition of formaldehyde-induced nociceptive response in right hind paw at 50 to 150 mg/kg, po administered 5 mins followed by formaldehyde challenge measured over 5 mins; format: functional, organism-based; in short: as §1
Mus musculus [3] = assay: Antinociceptive activity in Swiss mouse assessed as inhibition of formaldehyde-induced nociceptive response in right hind paw at 150 mg/kg, po administered 1 hr followed by formaldehyde challenge measured 15 to 30 mins; format: functional, organism-based; design: dose 150 mg/kg
In short: (§2)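 Female Swiss mice received vehicle (0.5% CMC, 4 ml/kg) or compound p.o. at 50–150 mg/kg, or at 3–30 mg/kg, 1 h before 20 µL of 0.92% formaldehyde s.c. into the dorsal right hindpaw. Paw-licking time was scored at 0–5 min (first phase) and 15–30 min (second phase). n = 9. Data: mean ± S.E.M., one-way ANOVA with Newman–Keuls.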

[4] = Cmax in Swiss mouse at 100 mg/kg, po by LC-MS/MS analysis; format: ADME, organism-based; design: dose 100 mg/kg, route oral; conditions: in vivo
In short: (§3)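 Female Swiss mice (25–30 g), fasted 12 h, given 100 mg/kg p.o. as a suspension in 0.5% CMC (4 mL/kg). Heparinized blood was centrifuged and plasma stored at −70 °C. Plasma was run by LC–MS/MS on a C18 column with methanol/2 mM ammonium acetate + 0.03% formic acid (33:67). Values are mean ± S.E.M.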

[5] = Half life in Swiss mouse at 100 mg/kg, po by LC-MS/MS analysis; format: ADME, organism-based; design: dose 100 mg/kg, route oral; conditions: in vivo; in short: as §3
Mus musculus [6] = assay: Antinociceptive activity in Swiss mouse assessed as inhibition of formaldehyde-induced nociceptive response in right hind paw at 100 mg/kg, po administered 1 hr followed by formaldehyde challenge measured for 15 to 30 mins; format: functional, organism-based; design: dose 100 mg/kg; in short: as §2
Plasma [7] = assay: Drug metabolism in Swiss mouse plasma assessed as formation of nicotinamide at 100 mg/kg, po after 10 hrs by LC-MS/MS analysis; format: ADME, organism-based; design: dose 100 mg/kg, route oral; conditions: in vivo
In short: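 Female Swiss mice fasted 12 h received 100 mg/kg p.o. in 0.5% CMC. Six mice per time point were sampled by decapitation from 5 min to 10 h, plus six untreated controls. Heparinized plasma stored at −70 °C. Nicotinamide measured by LC–MS/MS (C18, methanol/ammonium acetate–formic acid mobile phase).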

Mus musculus [8] = assay: Antinociceptive activity in Swiss mouse assessed as inhibition of formaldehyde-induced nociceptive response in right hind paw at 150 mg/kg, po administered 1 hr followed by formaldehyde challenge measured over 5 mins; format: functional, organism-based; design: dose 150 mg/kg; in short: as §2
[9] = AUC (0 to infinity) in Swiss mouse at 100 mg/kg, po by LC-MS/MS analysis; format: ADME, organism-based; design: time infinity, dose 100 mg/kg, route oral; conditions: plasma; in short: as §3
[10] = Tmax in Swiss mouse at 100 mg/kg, po by LC-MS/MS analysis; format: ADME, organism-based; design: dose 100 mg/kg, route oral; conditions: in vivo; in short: as §3
Mus musculus [11] = assay: Toxicity in Swiss mouse assessed as time spent on rotating rod at 150 mg/kg, po administered 1 hr prior to testing (reference value: 120 secs); format: organism-based; design: dose 150 mg/kg, route oral; conditions: in vivo
In short: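 Female Swiss mice were trained on a rota-rod (14 rpm) over 3 days, with a 2 min cut-off. After baseline timing, they were dosed p.o. with vehicle (0.5% CMC, 4 ml/kg), compound at 150 mg/kg, or phenobarbital 40 mg/kg as positive control, and retested 1 h later. n = 9.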

Plasma [12] = assay: Drug metabolism in Swiss mouse plasma assessed as nitrite level at 100 mg/kg, po measured after 0.25 to 3 hrs by Griess assay; format: ADME, organism-based; design: dose 100 mg/kg, route oral; conditions: in vivo
In short: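 Female Swiss mice fasted 12 h received vehicle (0.5% CMC, 4 ml/kg) or compound at 100 mg/kg p.o. After ketamine/xylazine anesthesia at 15 min, 1 h and 3 h, blood was taken from the abdominal artery to avoid hemolysis. Heparinized plasma, stored at −70 °C, was mixed 1:1 with Griess reagent for 10 min at room temperature. A540 read against blank plasma; n = 7.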

[13] = AUC (0 to t) in Swiss mouse at 100 mg/kg, po by LC-MS/MS analysis; format: ADME, organism-based; design: dose 100 mg/kg, route oral; conditions: plasma; in short: as §3
Mus musculus [14] = assay: Antinociceptive activity in Swiss mouse assessed as inhibition of formaldehyde-induced nociceptive response in right hind paw at 100 mg/kg, po administered 1 hr followed by formaldehyde challenge measured over 5 mins; format: functional, organism-based; design: dose 100 mg/kg; in short: as §2
Mus musculus [15] = assay: Antinociceptive activity in po dosed Swiss mouse assessed as inhibition of formaldehyde-induced nociceptive response in right hind paw administered 1 hr followed by formaldehyde challenge measured over 5 mins; format: functional, organism-based; in short: as §2
Mus musculus [16] = assay: Antinociceptive activity in Swiss mouse assessed as inhibition of formaldehyde-induced nociceptive response in right hind paw at 100 to 150 mg/kg, po administered 1 hr followed by formaldehyde challenge measured 15 to 30 mins; format: functional, organism-based; in short: as §2
Mus musculus [17] = assay: Antinociceptive activity in Swiss mouse assessed as inhibition of formaldehyde-induced nociceptive response in right hind paw at 3 to 30 mg/kg, po administered 1 hr followed by formaldehyde challenge; format: functional, organism-based; in short: as §2
Mus musculus [18] = assay: Toxicity in Swiss mouse assessed as time spent on rotating rod at 40 mg/kg, po administered 1 hr prior to testing (reference value: 119 +/- 1 secs); format: organism-based; design: dose 40 mg/kg, route oral; conditions: in vivo

Compound | inhibition (Mus musculus [1]) | inhibition (Mus musculus [2]) | inhibition (Mus musculus [3]) | Cmax [4] | half-life [5] | inhibition (Mus musculus [6]) | Drug metabolism (Plasma [7]) | inhibition (Mus musculus [8]) | AUC(0-inf) [9] | Tmax [10] | Time (Mus musculus [11]) | Drug metabolism (Plasma [12]) | AUC(0-t) [13] | inhibition (Mus musculus [14]) | inhibition (Mus musculus [15]) | inhibition (Mus musculus [16]) | inhibition (Mus musculus [17]) | Time (Mus musculus [18])
O=C(NCCO)c1cccnc1 | inactive | inactive |  |  |  |  |  |  |  |  |  |  |  |  |  |  |  | 
O=C(NCCO[N+](=O)[O-])c1ccccn1 | inactive | inactive | Active | 30800 ng/mL | 66 min | Active | metabolite_detected | Active | 10.1 µg·h/mL | 6.6 min | 120 s | metabolite_notdetected | 10.1 µg·h/mL | Active |  |  |  | 
O=C(NCCO)c1ccccn1 | inactive | inactive |  |  |  |  |  |  |  |  |  |  |  |  |  |  |  | 
O=C(NCCO)c1ccncc1 | inactive | inactive |  |  |  |  |  |  |  |  |  |  |  |  |  |  |  | 
O=C(NCCO[N+](=O)[O-])c1cccnc1 [NICORANDIL] |  |  |  | 42600 ng/mL | 90 min | Active | metabolite_detected |  | 123 µg·h/mL | 40.2 min | 120 s | metabolite_detected | 121 µg·h/mL | Active | Dose-dependent effect | Active | inactive | 
CCC1(c2ccccc2)C(=O)NC(=O)NC1=O [PHENOBARBITAL] |  |  |  |  |  |  |  |  |  |  |  |  |  |  |  |  |  | 26 s
O=C(NCCO[N+](=O)[O-])c1ccncc1 |  |  |  | 49400 ng/mL | 45.6 min | Active | metabolite_detected |  | 160 µg·h/mL | 52.8 min | 120 s | metabolite_detected | 160 µg·h/mL | Active |  | Active |  | 

Source: ChEMBL document CHEMBL3259755, “Synthesis, antinociceptive activity and pharmacokinetic profiles of nicorandil and its isomers” (Bioorg Med Chem, 2014)
